Measured values: ChEMBL document CHEMBL2057085, “Diazaspirocyclic compounds as selective ligands for the α4β2 nicotinic acetylcholine receptor” (Bioorg Med Chem Lett, 2012)

Key:
[1] = target: T1, Neuronal acetylcholine receptor; alpha4/beta2 (Homo sapiens, UniProt P17787+P43681); assay: Displacement of [3H]-epibatidine from human nAChR alpha4beta2 expressed in human SH-EP1 cells; assay type: cell-based
Outline: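 Radioligand binding using [3H]-epibatidine on human α4β2 nAChR expressed in SH-EP1 cells. Affinity reported as Ki, given as the mean.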

[2] = target: Neuronal acetylcholine receptor subunit alpha-7 (Homo sapiens, UniProt P36544); assay: Binding affinity to human nAChR alpha7 expressed in HEK cells coexpressing RIC3; assay type: cell-based, HEK293
Neuronal acetylcholine receptor subunit alpha-7, sequence (P36544 whole entry): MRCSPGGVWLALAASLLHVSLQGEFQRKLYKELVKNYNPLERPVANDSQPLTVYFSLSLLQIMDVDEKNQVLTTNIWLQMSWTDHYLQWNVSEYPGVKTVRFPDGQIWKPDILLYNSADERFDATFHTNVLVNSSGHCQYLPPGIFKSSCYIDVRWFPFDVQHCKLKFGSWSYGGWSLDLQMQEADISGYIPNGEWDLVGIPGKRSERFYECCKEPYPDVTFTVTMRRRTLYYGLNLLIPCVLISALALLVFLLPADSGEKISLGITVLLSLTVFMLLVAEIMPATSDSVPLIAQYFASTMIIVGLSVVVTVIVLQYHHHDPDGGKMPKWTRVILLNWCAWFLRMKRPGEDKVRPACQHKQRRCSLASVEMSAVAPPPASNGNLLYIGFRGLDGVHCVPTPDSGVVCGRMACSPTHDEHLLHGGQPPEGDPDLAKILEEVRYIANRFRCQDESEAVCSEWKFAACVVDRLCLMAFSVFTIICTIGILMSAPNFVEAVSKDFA
Outline: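 Binding measured at human α7 nAChR in HEK cells coexpressing RIC3. Affinity reported as Ki, given as the mean.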

[3] = target: T2, Neuronal acetylcholine receptor; alpha3/beta4 (Homo sapiens, UniProt P30926+P32297); assay: Binding affinity to human ganglionic nAChR alpha3beta4 expressed in human SHSY-5Y cells; assay type: cell-based, SH-SY5Y
Outline: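 Binding measured on the α3β4 subtype endogenous to human SHSY-5Y clonal cells. Affinity reported as Ki, given as the mean.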

[4] = target: Acetylcholine receptor; alpha1/beta1/delta/gamma (Homo sapiens, UniProt P02708+P07510+P11230+Q07001); assay: Binding affinity to human muscle nAChR alpha1beta1gammadelta expressed in human TE-671 cells; assay type: cell-based
Acetylcholine receptor; alpha1/beta1/delta/gamma, sequence (P02708 whole entry): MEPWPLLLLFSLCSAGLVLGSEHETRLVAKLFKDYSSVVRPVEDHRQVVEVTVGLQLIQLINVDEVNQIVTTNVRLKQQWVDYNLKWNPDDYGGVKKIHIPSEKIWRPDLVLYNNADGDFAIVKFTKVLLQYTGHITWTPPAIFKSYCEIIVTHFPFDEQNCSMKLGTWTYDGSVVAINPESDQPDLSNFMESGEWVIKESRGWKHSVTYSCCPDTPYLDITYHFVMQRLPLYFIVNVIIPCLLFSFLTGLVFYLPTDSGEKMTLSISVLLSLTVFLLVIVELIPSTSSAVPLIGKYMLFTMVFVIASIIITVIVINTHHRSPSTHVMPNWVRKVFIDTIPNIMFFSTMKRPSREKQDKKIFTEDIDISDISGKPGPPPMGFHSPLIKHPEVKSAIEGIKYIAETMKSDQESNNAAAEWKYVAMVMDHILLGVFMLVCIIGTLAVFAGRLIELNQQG
Acetylcholine receptor; alpha1/beta1/delta/gamma, sequence (P07510 whole entry): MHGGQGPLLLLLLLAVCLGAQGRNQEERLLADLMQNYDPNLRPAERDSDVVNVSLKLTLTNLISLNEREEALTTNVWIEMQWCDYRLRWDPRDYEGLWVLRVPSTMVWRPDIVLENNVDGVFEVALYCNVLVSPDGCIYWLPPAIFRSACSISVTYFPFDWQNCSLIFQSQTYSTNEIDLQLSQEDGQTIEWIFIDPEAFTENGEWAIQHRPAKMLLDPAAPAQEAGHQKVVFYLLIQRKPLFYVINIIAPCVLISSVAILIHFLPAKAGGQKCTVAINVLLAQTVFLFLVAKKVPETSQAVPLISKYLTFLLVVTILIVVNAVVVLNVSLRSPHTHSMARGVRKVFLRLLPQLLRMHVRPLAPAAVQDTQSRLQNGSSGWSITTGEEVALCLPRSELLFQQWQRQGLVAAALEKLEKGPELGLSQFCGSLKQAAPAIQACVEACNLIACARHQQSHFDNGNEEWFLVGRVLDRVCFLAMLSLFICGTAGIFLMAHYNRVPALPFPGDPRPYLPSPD
Acetylcholine receptor; alpha1/beta1/delta/gamma, sequence (P11230 whole entry): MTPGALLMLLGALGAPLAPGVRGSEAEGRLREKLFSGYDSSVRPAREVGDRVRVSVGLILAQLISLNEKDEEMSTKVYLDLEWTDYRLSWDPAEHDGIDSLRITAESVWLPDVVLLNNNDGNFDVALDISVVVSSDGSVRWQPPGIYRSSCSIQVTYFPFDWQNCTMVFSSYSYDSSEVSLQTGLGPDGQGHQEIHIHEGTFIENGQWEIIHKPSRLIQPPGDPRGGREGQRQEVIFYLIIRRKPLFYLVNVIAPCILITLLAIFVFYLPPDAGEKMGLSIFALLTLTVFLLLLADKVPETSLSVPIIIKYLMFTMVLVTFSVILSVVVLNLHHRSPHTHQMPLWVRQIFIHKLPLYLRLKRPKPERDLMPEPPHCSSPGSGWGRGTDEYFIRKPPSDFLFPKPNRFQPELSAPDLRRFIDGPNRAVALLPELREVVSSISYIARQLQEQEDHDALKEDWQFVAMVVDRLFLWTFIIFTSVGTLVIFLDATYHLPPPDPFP
Acetylcholine receptor; alpha1/beta1/delta/gamma, sequence (Q07001 whole entry): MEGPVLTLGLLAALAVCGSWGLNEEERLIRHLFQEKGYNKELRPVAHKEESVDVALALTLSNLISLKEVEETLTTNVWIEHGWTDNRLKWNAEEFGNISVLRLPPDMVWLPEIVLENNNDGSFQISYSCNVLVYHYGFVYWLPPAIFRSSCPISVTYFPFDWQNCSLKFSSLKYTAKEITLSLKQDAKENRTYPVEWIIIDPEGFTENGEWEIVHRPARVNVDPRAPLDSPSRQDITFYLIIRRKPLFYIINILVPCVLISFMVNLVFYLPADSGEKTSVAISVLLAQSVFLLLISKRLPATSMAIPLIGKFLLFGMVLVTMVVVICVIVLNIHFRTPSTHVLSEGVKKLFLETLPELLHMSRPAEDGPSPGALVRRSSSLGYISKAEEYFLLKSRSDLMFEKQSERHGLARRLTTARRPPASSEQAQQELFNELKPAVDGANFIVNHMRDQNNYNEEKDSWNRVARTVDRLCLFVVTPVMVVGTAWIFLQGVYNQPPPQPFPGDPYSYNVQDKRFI
Outline: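 Binding carried out in TE-671 cells as the muscle-type receptor source. Affinity reported as Ki, given as the mean.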

[5] = target: T1, Neuronal acetylcholine receptor; alpha4/beta2; assay: Antagonist activity at human nAChR alpha4beta2 expressed in human SH-EP1 cells assessed as calcium flux by fluorescence analysis relative to nicotine; assay type: functional, cell-based
[6] = target: Neuronal acetylcholine receptor; alpha4/beta2 (Rattus norvegicus, UniProt P09483+P12390); assay: Displacement of [3H]-nicotine from rat nAChR alpha4beta2 in rat cortex
Neuronal acetylcholine receptor; alpha4/beta2 (Rattus norvegicus, UniProt P09483+P12390), sequence (P09483 whole entry): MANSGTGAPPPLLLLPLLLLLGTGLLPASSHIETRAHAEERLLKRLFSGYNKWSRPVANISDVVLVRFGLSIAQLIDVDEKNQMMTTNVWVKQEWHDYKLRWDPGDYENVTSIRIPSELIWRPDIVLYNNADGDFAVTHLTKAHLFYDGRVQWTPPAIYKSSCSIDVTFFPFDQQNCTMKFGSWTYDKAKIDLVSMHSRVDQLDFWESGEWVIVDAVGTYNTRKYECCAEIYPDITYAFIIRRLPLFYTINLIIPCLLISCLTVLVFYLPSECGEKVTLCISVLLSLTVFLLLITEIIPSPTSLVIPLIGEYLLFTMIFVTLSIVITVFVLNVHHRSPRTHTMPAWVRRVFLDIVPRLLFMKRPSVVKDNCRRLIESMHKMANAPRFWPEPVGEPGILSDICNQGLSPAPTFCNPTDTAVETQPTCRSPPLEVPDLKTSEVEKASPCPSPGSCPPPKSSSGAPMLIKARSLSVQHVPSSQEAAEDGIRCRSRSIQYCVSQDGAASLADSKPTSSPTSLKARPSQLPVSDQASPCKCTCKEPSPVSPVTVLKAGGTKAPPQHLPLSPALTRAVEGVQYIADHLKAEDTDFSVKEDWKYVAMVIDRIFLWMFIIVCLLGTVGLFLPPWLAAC
Neuronal acetylcholine receptor; alpha4/beta2 (Rattus norvegicus, UniProt P09483+P12390), sequence (P12390 whole entry): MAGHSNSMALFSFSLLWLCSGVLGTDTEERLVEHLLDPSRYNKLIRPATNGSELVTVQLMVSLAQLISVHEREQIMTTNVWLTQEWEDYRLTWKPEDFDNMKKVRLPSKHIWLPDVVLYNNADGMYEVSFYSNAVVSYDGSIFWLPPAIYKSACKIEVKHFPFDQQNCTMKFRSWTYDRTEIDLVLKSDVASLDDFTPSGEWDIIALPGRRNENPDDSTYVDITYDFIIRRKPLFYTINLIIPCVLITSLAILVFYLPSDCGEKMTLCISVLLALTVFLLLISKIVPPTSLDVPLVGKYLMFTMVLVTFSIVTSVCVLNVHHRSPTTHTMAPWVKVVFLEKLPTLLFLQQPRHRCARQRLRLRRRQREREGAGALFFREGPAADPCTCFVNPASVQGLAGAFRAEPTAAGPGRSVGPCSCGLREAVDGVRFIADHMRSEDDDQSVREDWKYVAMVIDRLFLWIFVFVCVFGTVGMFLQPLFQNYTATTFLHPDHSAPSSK

[7] = target: T2, Neuronal acetylcholine receptor; alpha3/beta4; assay: Agonist activity at human ganglionic nAChR alpha3beta4 expressed in human SHSY-5Y cells assessed as calcium flux by fluorescence analysis
[8] = target: T2, Neuronal acetylcholine receptor; alpha3/beta4; assay: Agonist activity at human ganglionic nAChR alpha3beta4 expressed in human SHSY-5Y cells assessed as calcium flux by fluorescence analysis relative to nicotine; conditions: SH-SY5Y

T1 sequence (P17787 whole entry): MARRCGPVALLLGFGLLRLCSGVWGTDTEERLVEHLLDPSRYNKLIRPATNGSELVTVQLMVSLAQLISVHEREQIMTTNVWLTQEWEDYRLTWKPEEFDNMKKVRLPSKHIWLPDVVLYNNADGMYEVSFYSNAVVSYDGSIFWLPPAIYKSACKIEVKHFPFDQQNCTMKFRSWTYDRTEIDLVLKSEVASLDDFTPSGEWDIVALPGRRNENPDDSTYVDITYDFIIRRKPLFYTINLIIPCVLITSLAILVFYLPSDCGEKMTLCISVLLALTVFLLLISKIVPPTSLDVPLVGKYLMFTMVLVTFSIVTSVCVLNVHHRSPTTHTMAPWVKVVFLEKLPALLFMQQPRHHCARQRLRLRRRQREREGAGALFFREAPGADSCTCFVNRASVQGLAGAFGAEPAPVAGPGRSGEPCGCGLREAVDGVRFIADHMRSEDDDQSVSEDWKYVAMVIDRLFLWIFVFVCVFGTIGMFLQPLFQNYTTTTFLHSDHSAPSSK
T1 sequence (P43681 whole entry): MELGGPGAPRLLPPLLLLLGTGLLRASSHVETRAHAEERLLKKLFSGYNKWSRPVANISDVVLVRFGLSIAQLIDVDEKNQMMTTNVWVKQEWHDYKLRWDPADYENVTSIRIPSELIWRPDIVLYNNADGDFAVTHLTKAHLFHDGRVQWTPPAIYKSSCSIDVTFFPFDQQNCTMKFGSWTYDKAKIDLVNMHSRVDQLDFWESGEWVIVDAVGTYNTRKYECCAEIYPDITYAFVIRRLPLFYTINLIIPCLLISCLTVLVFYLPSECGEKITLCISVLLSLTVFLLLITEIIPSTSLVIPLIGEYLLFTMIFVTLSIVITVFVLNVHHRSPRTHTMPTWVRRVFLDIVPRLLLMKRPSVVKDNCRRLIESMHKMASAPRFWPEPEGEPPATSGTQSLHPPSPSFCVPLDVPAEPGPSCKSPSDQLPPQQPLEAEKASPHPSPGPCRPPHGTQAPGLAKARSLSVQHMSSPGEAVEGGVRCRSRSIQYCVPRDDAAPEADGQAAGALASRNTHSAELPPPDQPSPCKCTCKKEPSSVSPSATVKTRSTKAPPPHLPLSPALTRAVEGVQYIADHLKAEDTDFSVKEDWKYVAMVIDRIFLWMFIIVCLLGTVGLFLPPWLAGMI

Compound: c1cncc(N2CCC3(CC4CCN3CC4)C2)c1 (stereo unspecified)
- Ki [1]: 32 nM
- Ki [2]: 8000 nM
- Ki [3]: 1100 nM
- Ki [4]: 11000 nM
- Emax [5]: 92%
- Ki [6]: 5.7 nM
- EC50 [7]: 6900 nM
- Emax [8]: 4.2%

Compound: c1cncc(N2CCC3(CC4CCN3C4)C2)c1 (stereo unspecified)
- Ki [1]: 29 nM
- Ki [2]: 7900 nM
- Ki [3]: 2400 nM
- Ki [4]: 9900 nM
- Emax [5]: 92%
- Ki [6]: 40 nM
- EC50 [7]: 31000 nM
- Emax [8]: 3.1%

Compound: c1cncc(N2CCC3(CCCN3)C2)c1 (stereo unspecified) [TC-2216]
- Ki [1]: 29 nM
- Ki [2]: 6900 nM
- Ki [3]: 1200 nM
- Ki [4]: 5700 nM
- Ki [6]: 75 nM
- EC50 [7]: 55000 nM
- Emax [8]: 9.6%

Compound: c1cncc(N2CCC3(C2)C2CCN3CC2)c1 (stereo unspecified)
- Ki [1]: 10 nM
- Ki [2]: 7600 nM
- Ki [3]: 560 nM
- Ki [4]: 580 nM
- Emax [5]: 92%
- Ki [6]: 34 nM
- EC50 [7]: 2600 nM
- Emax [8]: 29%
